Screens deposited in PubChem by several laboratories.
hERG rescue = hERG (human) protection from proarrhythmic block; actives 0.51% (n = 310,000); CHO-hERG, FluxOR thallium flux, dofetilide IC70 present; activation (rescue from dofetilide block), less the hit threshold, % at 10 µM; Q12809; AID 1511;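 active = activation above the mean of controls blocked by dofetilide plus 5 SD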;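 also: thallium influx through hERG after potassium depolarization seen as dye fluorescence rise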
KCNQ1 inh = inhibitors of human KCNQ1 potassium channel; P51787; CHO-K1 KCNQ1, FluxOR thallium flux fluorescence; active compounds read high; B-score at 10 µM; actives 1.3% (n = 310,000); AID 2642;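 active = compounds whose thallium flux B-score, printed positive for inhibition, exceeds three library SD while starting fluorescence stays within three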;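 also: channel opened by potassium depolarization with thallium stimulus after 20 min compound exposure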
Target sequence (P51787 whole entry, looked up): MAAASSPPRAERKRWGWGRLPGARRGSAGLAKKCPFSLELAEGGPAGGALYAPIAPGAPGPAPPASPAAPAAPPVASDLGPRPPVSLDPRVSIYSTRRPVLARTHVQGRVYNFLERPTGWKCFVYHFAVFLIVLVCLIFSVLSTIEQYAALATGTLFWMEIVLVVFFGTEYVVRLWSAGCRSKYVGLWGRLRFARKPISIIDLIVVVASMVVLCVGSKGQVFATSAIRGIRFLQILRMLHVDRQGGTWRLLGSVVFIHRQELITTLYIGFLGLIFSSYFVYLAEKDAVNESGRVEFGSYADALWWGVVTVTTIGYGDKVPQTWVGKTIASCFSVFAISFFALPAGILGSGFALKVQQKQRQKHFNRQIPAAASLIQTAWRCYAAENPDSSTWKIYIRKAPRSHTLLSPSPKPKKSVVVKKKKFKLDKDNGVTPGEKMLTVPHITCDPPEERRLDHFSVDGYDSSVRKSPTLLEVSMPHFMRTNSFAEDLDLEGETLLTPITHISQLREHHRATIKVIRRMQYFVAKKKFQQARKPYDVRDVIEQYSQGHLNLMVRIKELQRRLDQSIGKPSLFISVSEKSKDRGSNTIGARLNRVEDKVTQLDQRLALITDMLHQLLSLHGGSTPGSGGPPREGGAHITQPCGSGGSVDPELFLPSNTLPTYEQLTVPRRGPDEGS
KCNK3 block = human KCNK3 channel inhibition, primary screen. O14649. CHO-KCNK3 thallium flux, FluxOR fluorescence; active compounds read low. B-score at 10 µM. actives 0.84% (n = 340,000). AID 602410;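 active = B-score under library mean minus 4 SD, starting fluorescence ratio at most library mean plus 5 SD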;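 also: more negative B-score means stronger inhibition of thallium flux through KCNK3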
KCNQ1 pot = human KCNQ1 channel potentiation or activation; actives 0.35% (n = 310,000); AID 2648; B-score at 10 µM; CHO-K1 KCNQ1, thallium flux FluxOR fluorescence; active compounds read high;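 active = fluorescence ratio B-score, a plate-corrected score, at least three library SD, with initial intensity B-score within 5 SD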
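Schedule – 37 °C overnight plating, 90-min dark dye load, 20-min compound pretreatment · System – stable KCNQ1 CHO-K1 line · Probe or stimulus – thallium- and potassium-containing depolarizing buffer · Measured by – kinetic FluxOR fluorescence, 10 s baseline plus 110 s post-stimulus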
KCNK9 inh = human KCNK9 channel inhibition; HEK293 KCNK9, FluxOR thallium flux fluorescence; active compounds read low; B-score at 10 µM; actives 1.2% (n = 310,000); AID 488922;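 active = ratio B-score over 3 SD below the library mean, with starting fluorescence within 5 SD of its mean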;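 also: negative B-score means less thallium flux so channel inhibition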
KCC2 mod = KCC2 (human) Cl- transport modulation; Q9H2X9; KCC2 cells, thallium flux FluoZin-2 fluorescence; B-score of Tl+ flux slope (higher = more flux/activation; lower = inhibition) at 10 µM; actives 2.2% (n = 190,000); AID 1456;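 active = thallium flux slope and its plate-corrected score both differing from the plate sample mean at a set confidence after two filtering rounds, in either direction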;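 also: slope of fluorescence scaled to starting intensity during 10 to 20 s after thallium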
KCNK3 confirm = human KCNK3 channel inhibition, confirmation assay; shares compounds with KCNK3 block; actives 99% (n = 2,400); ratio percent of control, % at 10 µM; AID 651638; CHO-KCNK3 thallium flux, FluxOR fluorescence; 0% buffer, 100% carvedilol maximal block;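 active = ratio percent of control, averaged over triplicates, above buffer control mean plus 5 SD, cut at about 64% in these data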;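 also: ratio is the fluorescence rise from min to max over baseline after thallium stimulus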
KCNK3 uninduced = counter-screen for KCNK3 inhibitors: effect in non-induced cells | shares compounds with KCNK3 block | non-induced KCNK3 parental cells, FluxOR thallium flux; active compounds read low | thallium flux ratio (lower = more inhibition) at 10 µM | actives 40% (n = 2,400) | AID 651747;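 active = thallium flux ratio, averaged over three wells, more than 5 SD below the buffer control mean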;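 also: host cells are CHO cells without KCNK3 induction; ratio is peak minus trough fluorescence over baseline then normalized to buffer controls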
Active calls of the source: *; i = inactive; / = no result given. Most compounds without a hit are left out; they make up all but 4.1% or so of the library.

SMILES | hERG rescue | KCNQ1 inh | KCNK3 block | KCNQ1 pot | KCNK9 inh | KCC2 mod | KCNK3 confirm | KCNK3 uninduced
CCCN1C(=O)/C(=N\OCC(=O)NC23CC4CC(CC(C4)C2)C3)c2ccccc21 | -9 | i | i | i | i | 0.079 | / | /
CCN(C(=O)C1CCCN(c2ncnc3c2nc2n3CCCCC2)C1)c1cccc(Cl)c1 (stereo not drawn) | -17 | i | -12* | i | i | / | 89* | i
Cc1ccccc1OCCCn1c(=O)sc2ccccc21 | -9 | i | -9.6* | i | i | -1.1 | 94* | i
CCOc1cc(C(=S)N2CCOCC2)ccc1OC(=O)c1cccc(C)c1 | -3 | i | -9.1* | i | i | / | 114* | i
COc1cccc(NC(=O)CN2C(=O)COc3ccc(Cl)cc32)c1 | -7 | i | -9.8* | i | i | / | 101* | i
Cc1ccc(C(=O)NC2CCCC2)cc1S(=O)(=O)N1CCCCC1 | -9 | i | i | i | i | / | / | /
CCn1cc(/C=C(\NC(=O)c2ccccc2OC)C(=O)NCCCN2CCOCC2)c2ccccc21 | -9 | i | i | i | i | / | / | /
Cc1ccccc1NC(C)C(=O)N/N=C/c1ccccc1OCc1cccc(Br)c1 (stereo not drawn) | -10 | i | -11* | i | i | -2.2 | 92* | 0.16*
COc1ccc([C@H]2CC(=O)C=C(c3ccc(C)cc3)C2)cc1OC | / | / | i | / | / | / | / | /
c1ccc2c(c1)CCCn1nnnc1-2 | -11 | i | i | i | i | 1.4 | / | /
CC1=C(C(=O)Nc2cccc(C(=O)NC3CCCC(C)C3C)c2)SCCO1 (stereo not drawn) | -11 | i | -9.3* | i | i | / | 97* | i
Cc1cccc(N2CCN(C(=O)COc3ccc4c(C)cc(=O)oc4c3C)CC2)c1C | -5 | 7* | -9* | i | i | / | 81* | i
S=c1[nH]nc(-c2ccc(Br)cc2)n1-c1ccc(Br)cc1 | -7 | i | -11* | i | i | / | 75* | i
O=C(N/N=C/c1cccc(Oc2ccccc2)c1)c1cccc(O)c1 | -27 | i | -13* | i | i | / | 131* | 0.12*
CCOC(=O)N1CCN(c2nc3ccc(C(=O)c4ccccc4)cc3n3cnnc23)CC1 | -10 | i | -11* | i | i | -0.15 | 83* | i
O=c1sc2ccccc2n1COc1ccc(Cl)cc1 | -4 | i | -9.1* | i | i | / | 124* | 0.15*
CC1CCCCC1NC(=O)CSc1nnc(CNC(=O)c2ccccc2)n1C (stereo not drawn) | -21 | i | i | i | i | 1.2 | / | /
Cc1ccc(C2N(c3ccc(Cl)cc3)C(=O)N3CCCN23)cc1 (stereo not drawn) | -10 | i | -9.6* | i | i | -0.61 | 90* | i
COc1ccc(C=CC(=O)c2ccc(OC)c(OC)c2O)cc1OC | / | / | i | / | / | / | / | /
CC(C)(C)Nc1nc(SCc2ccccc2)nc(N2CCOCC2)n1 | -8 | i | -9.4* | i | i | 2.4 | 103* | 0.16*
CCS(=O)(=O)N1Cc2ccccc2CC1C(=O)Nc1ccc(OC)cc1 (stereo not drawn) | -11 | i | i | i | i | 0.62 | / | /
O=C1Nc2ccc3sc4ccccc4c3c2C1=O | -12 | i | i | i | i | -0.48 | / | /
COC(=O)c1c(NC(=O)CCc2ccc(C)o2)sc(C)c1C | -12 | i | i | i | i | 2 | / | /
CC(=O)C1=C(C)NC(SCC(=O)c2ccc(Cl)c(Cl)c2)=C(C#N)C1c1ccco1 (stereo not drawn) | -4 | i | -11* | i | -7.8* | / | 125* | 0.16*
COc1cccc(C(=O)Nc2c(F)c(F)c(F)c(F)c2F)c1 | -11 | i | i | i | i | / | / | /
SMILES | hERG rescue | KCNQ1 inh | KCNK3 block | KCNQ1 pot | KCNK9 inh | KCC2 mod | KCNK3 confirm | KCNK3 uninduced
O=C(NCc1ccco1)c1ccc2c(c1)N(Cc1ccccc1)CCS2 | -13 | i | i | i | i | -3 | / | /
CCOC(=O)c1ccc(NC(=O)c2cc(S(=O)(=O)N3CCOCC3)ccc2O)cc1 | -7 | i | i | i | i | / | / | /
O=C(N/N=C/c1cccc(Oc2ccccc2)c1)c1ccccc1Br | 1 | i | -12* | i | i | -0.072 | 91* | i
CN(C)c1oc(-c2ccccc2Cl)nc1S(=O)(=O)c1ccccc1 | -8 | i | -9.3* | i | i | -0.23 | 108* | i
COc1ccc(NC(=O)CNC(=O)Cn2cnc3sc4c(c3c2=O)CCCC4)cc1OC | -5 | i | i | i | i | / | / | /
CCN1CCSc2ccc(C(=O)NCc3ccccc3Br)cc21 | -15 | i | -9.7* | i | i | / | 104* | 0.15*
Oc1ccccc1C1CC(c2cccs2)=NC(c2ccc(Cl)cc2)N1 (stereo not drawn) | -6 | i | i | i | i | 0.98 | / | /
CCCCCC(=O)Nc1cccc(C2=NOC3(C2)C[C@@H](C(N)=O)N(C(=O)c2ccc(OC)cc2)C3)c1 (stereo partly drawn) | -13 | i | i | i | i | 2.5 | / | /
C=CCc1cccc(/C=N/NC(=O)c2ccccc2OC)c1O | -11 | i | -9.5* | i | -7.7* | -0.3 | 94* | i
COc1cccc(C2CNC3(CCCC(C)C3)c3[nH]c4ccccc4c32)c1OC (stereo not drawn) | -5 | i | i | i | i | / | / | /
CCOC(=O)C1CCN(c2cc3c(cc2NC(=O)c2ccccc2OCC)n(C)c(=O)n3C)CC1 | -20 | i | i | i | i | / | / | /
c1ccc(OCc2noc(CN3CC[C@@H]4CCCC[C@H]4C3)n2)cc1 | -10 | i | i | i | i | -2 | / | /
Cc1ccc(NC(=S)N(Cc2ccco2)C(C)c2cccs2)c(Cl)c1 (stereo not drawn) | -13 | i | -11* | i | i | -0.53 | 101* | i
Cc1cc(C)c2sc(N(CCN(C)C)C(=O)c3c(F)cccc3F)nc2c1 | -11 | i | -9.1* | i | i | -0.32 | 116* | i
O=C(c1ccc2c(c1)OCCO2)N1CCN(c2ccc([N+](=O)[O-])cc2)CC1 | -2 | i | / | i | i | -1 | / | /
